5HT1a ag – activates the human 5-HT1a serotonin receptor | CHO 5-HT1a Ga15 NFAT-bla reporter, FRET ratio; 0% basal, 100% maximal reference agonist | activation, % at 10 µM | AID 567 | P08908 | 0.56% of 65,000 active;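 active = activation above the screen-wide mean activation plus 3 SD, cut at about 19% in these data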;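 also: 0% = DMSO wells and 100% = 5-CT at EC100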
Target sequence (P08908 whole entry, looked up): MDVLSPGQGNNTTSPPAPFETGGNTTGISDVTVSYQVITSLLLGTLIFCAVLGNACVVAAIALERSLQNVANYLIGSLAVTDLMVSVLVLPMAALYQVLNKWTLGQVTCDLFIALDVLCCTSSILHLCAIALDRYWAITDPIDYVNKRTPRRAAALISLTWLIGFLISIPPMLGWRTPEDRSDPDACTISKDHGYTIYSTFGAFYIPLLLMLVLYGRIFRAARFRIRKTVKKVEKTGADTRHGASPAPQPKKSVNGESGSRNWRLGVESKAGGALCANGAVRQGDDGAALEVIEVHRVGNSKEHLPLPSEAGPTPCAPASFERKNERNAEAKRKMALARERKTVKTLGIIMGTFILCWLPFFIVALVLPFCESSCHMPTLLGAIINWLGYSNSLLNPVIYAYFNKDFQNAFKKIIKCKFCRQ
S1P1 ag-PAM – activates or potentiates agonism at human S1P1 receptor; P21453; S1P1 CRE-bla cells, forskolin, beta-lactamase FRET, potentiator mode; S1P1 agonist co-added at EC20, 2 nM; 100% = saturating reference agonist, 0% = basal; activation, % at 9.5 µM; 0.57% of 56,000 active;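 active = activation above a cutoff set at the mean activation of all tested compounds plus 3 SD, cut at about 54% in these data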;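 also: forskolin at 4 µM as EC80 and the EC20 agonist is SEW2871; 100% = SEW2871 at its EC100 plus forskolin at EC80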
S1P3 ag – S1P3 (human) receptor agonism | Q99500 | S1P3 NFAT-BLA reporter cells, FRET ratio; relative to 1 µM S1P, basal subtracted | activation, % at 4.5 µM | 0.1% of 60,000 active | AID 373;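 active = activation above the screen-wide mean plus 3 SD, cut at about 4.5% in these data, passing the limit was not always enough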
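Measure – % activation relative to 1 µM S1P (100%), per plate · System – stable CHO line with human S1P3, Gα16, NFAT-BLA reporter · Timing – cells plated overnight, compound 4 h 37 °C, substrate 2 h RT · Technique – fluorescent BLA substrate, ex 405 nm, em 460/535 nm ratio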
HTR1E agonist – agonists of human 5-HT1E serotonin receptor; CHO 5-HT1E Ga15 NFAT-bla reporter, FRET; 0% DMSO wells, 100% control agonist wells; activation, % at 6 µM; 0.69% of 65,000 active;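 active = activation above a set limit, the screen-wide mean activation plus 3 SD, cut at about 8.5% in these data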;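 also: 100% = positive control agonist at 1 µM giving full maximal response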
HTR1E antagonist – 5-HT1E (human) receptor antagonism. CHO 5-HT1E Ga15 NFAT-bla reporter, FRET, antagonist. inhibition, % at 6 µM. 0.99% of 65,000 active. AID 571;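 active = inhibition above a set limit, the mean inhibition across every tested compound plus 3 SD, cut at about 29% in these data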;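 also: signal is the 460 over 535 nm emission ratio of beta-lactamase substrate; 0% = agonist plus DMSO wells and 100% = wells without agonist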
5-HT1A blocker – blocks the human serotonin 5-HT1a receptor; P08908; CHO 5-HT1a Ga15 NFAT-bla reporter, antagonist mode; inhibition, % at 10 µM; 0.68% of 62,000 active; AID 612;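 active = inhibition above the mean of all tested compounds plus 3 SD, cut at about 43% in these data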;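 also: receptor stimulated by 5-CT agonist at 100 nM near EC80; beta-lactamase reporter measured by ratiometric fluorescence of a cleavable substrate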
Numbers without * were called inactive; nt = not tested or not shown. Hits are enriched below; roughly 3% of the tested compounds scored in any of these assays.

SMILES	5HT1a ag	S1P1 ag-PAM	S1P3 ag	HTR1E agonist	HTR1E antagonist	5-HT1A blocker
CCOC(=O)c1cnn(-c2cc(C)c3cc(C)cc(C)c3n2)c1N	1.4	nt	nt	0.8	-7.8	-5.9
COc1ccc(-c2nnc(SCc3ccccc3F)o2)cc1OC	-1.4	42.1	1.1	-0.3	29.9*	9.7
CCOC(=O)Nc1ccccc1C(=O)N1CCOCC1	-3.1	-12.4	0.1	-1.8	-11.8	2.6
CCCc1nc2ccccc2c2nc(N)nn12	-3.4	-27.7	0.0	0.8	34.2*	-4.9
COc1ccc(C(C(=O)OC(C)CN(C)C)c2ccccc2)cc1 (stereo not drawn)	-2.5	-7.6	0.4	-0.7	2.1	-5.2
O=C(O)CCC(=O)N1CCN(c2cccc(Cl)c2)CC1	0.0	10.3	0.2	21.4*	4.4	13.3
COc1ccc(-c2nc(-c3ccccc3OC)no2)cc1OC	-0.5	83.0*	-0.2	0.3	8.1	13.2
Cc1ccccc1-n1c(=O)cc(N2CCN(Cc3ccccc3)CC2)[nH]c1=O	-1.8	-8.7	0.1	0.2	-5.7	5.3
CCCn1c(NC(=O)c2cccc(S(=O)(=O)N3CCCC3)c2)nc2ccccc21	-1.9	73.5*	-1.1	1.4	19.9	49.6*
COc1ccc(N2CCN(c3oc(COc4ccccc4Cl)nc3C#N)CC2)cc1	-3.7	nt	nt	-0.5	1.6	49.5*
Nc1ccc(N2CCOCC2)c(Cl)c1	-2.5	92.7*	-0.6	-0.3	-5.9	0.0
O=C1c2ccccc2C(O)N1Cc1ccco1 (stereo not drawn)	0.2	20.4	22.8	0.4	19.4	3.7
O=c1c2ccccc2nnn1CSc1ccc2c(c1)OCCO2	1.4	15.4	0.9	-0.1	-2.0	5.0
CC(=O)OCC(=O)c1ccc2ccn(C(C)=O)c2c1	-2.4	8.6	-0.2	0.0	-4.5	1.7
O=C(c1ccco1)N1CCN(C(=O)N2c3ccccc3Sc3ccccc32)CC1	-1.5	15.1	-1.7	-0.6	74.5*	58.5*
CCCCn1c(NC(=O)CC)c(C#N)c2nc3ccccc3nc21	4.1	-1.1	0.4	3.0	6.2	11.3
N=c1n(CCN2CCOCC2)c2ccccc2n1CC(O)COc1ccccc1 (stereo not drawn)	-1.3	-26.6	0.5	0.0	-0.1	0.9
CCC(C)C1C(C#N)=C(N)Oc2n[nH]c(C)c21 (stereo not drawn)	-0.7	29.0	0.0	-0.5	39.0*	14.5
CCOC(=O)C1CC=C(Cl)CC1C(=O)Nc1nccs1 (stereo not drawn)	12.2	5.6	6.6	0.2	-5.6	-7.2
CN1CCN(Cc2cc(COCc3ccccc3)c3cccnc3c2O)CC1	-1.6	2.9	-2.7	5.0	47.9*	27.9
Clc1ccc(C2=Nn3c(nnc3-c3n[nH]c4c3CCC4)SC2)cc1	-1.1	-45.7	2.3	1.2	21.5	24.1
Cn1c(=O)oc2cc(S(=O)(=O)NCCN3CCN(c4ccccc4F)CC3)ccc21	-2.1	-8.9	-0.1	0.1	5.3	57.4*
O=C(CSc1nc2ccccc2c(=O)n1CC1CCCO1)NCC1CCCO1 (stereo not drawn)	0.2	-12.8	-0.2	0.0	-2.9	-1.4
CCOC(=O)CC(/C(C)=N\O)c1ccccc1 (stereo not drawn)	-1.9	1.2	-1.3	40.3*	6.9	16.7
COC(=O)c1sc2ccccc2c1N	-1.6	-26.0	-0.4	-0.4	-3.1	10.2
SMILES	5HT1a ag	S1P1 ag-PAM	S1P3 ag	HTR1E agonist	HTR1E antagonist	5-HT1A blocker
O=C(Nc1ccc(-c2nc3ncccc3o2)cc1)c1ccc(Br)o1	-2.1	nt	-0.4	1.4	62.0*	8.8
COc1ccc(OCc2nc(C#N)c(N3CCN(c4ccc(OC)cc4)CC3)o2)cc1	-2.2	10.1	-1.5	-0.4	7.3	51.8*
COc1ccc(Cl)cc1NC(=O)COc1cccc(-n2cnnn2)c1	1.0	-12.6	0.9	34.8*	-2.8	-7.5
O=C(Cc1coc2ccc3ccccc3c12)N1CCN(c2ncccn2)CC1	-4.4	-16.5	0.0	-0.1	6.0	-6.6
CCC(=O)Nc1ccc(Cl)c(NC(=O)C(C)C)c1	-1.2	nt	-0.1	-0.5	3.0	3.6
O=C(Nc1ccc2c(c1)OCCO2)C1CCCN(S(=O)(=O)c2cccnc2)C1 (stereo not drawn)	-2.2	-3.1	-2.8	0.6	-0.6	-0.6
O=C(CCN1CCN(c2ccccn2)CC1)Nc1ccc(F)cc1	29.3*	-36.1	0.5	0.1	-8.4	18.5
Cc1cccc(N2CCN(C(=O)c3ccc(Cl)c(S(=O)(=O)NCc4ccco4)c3)CC2)c1C	3.8	-5.6	-1.6	15.5*	8.2	6.6
CC1CN(C2CCN(S(=O)(=O)Cc3ccccc3)CC2)CC(C)O1 (stereo not drawn)	-4.7	23.8	-3.5	0.0	-5.7	nt
Cn1c(C(O)c2ccccc2)nc(Cl)c1Cl (stereo not drawn)	-4.0	-9.0	-1.9	0.5	-4.9	17.9
O=C(Nc1ccc2c(c1)OCO2)c1cccc2c1C(=O)N(Cc1cccnc1)C2	-1.0	-9.2	-0.2	0.6	1.0	-9.5
COc1ccccc1Oc1ccc2c(c1)C(=O)N(c1cccc(O)c1)C2=O	-1.2	94.1*	-1.9	0.9	1.8	12.6
Cc1ccc(Nc2nc(N)nc(CSc3nnc(-c4ccncc4)o3)n2)cc1	0.3	nt	-0.3	0.1	-3.5	-4.5
Cc1cc(S(=O)(=O)N(Cc2ccc3c(c2)OCO3)CC2CCCO2)ccc1-n1cnnn1 (stereo not drawn)	1.2	nt	nt	-0.5	11.2	18.1
CC1=C(C(=O)OC2CCCCCCC2)C(c2ccc(O)cc2)NC(=O)N1 (stereo not drawn)	-2.8	22.1	-1.4	-0.3	29.5*	26.4
COc1ccccc1N1CCN(CC(=O)c2ccc3ccn(C(C)=O)c3c2)CC1	7.8	16.4	-0.8	29.9*	8.2	14.6
Cc1ccc(C(=O)Nc2nc(COc3ccccc3)cs2)s1	-1.4	97.8*	-0.6	0.3	-0.5	4.8
c1ccc(-c2oc3ncnc(NCCCn4ccnc4)c3c2-c2ccccc2)cc1	2.8	-14.5	-0.7	-0.6	28.8*	62.6*
CCNc1nc2c(c(=O)n(Cc3ccccc3)c(=O)n2C)n1Cc1ccccc1	37.4*	-13.9	0.4	0.4	0.2	-0.5

Screens deposited in PubChem BioAssay by The Scripps Research Institute Molecular Screening Center.
